Bioassay records deposited in PubChem by several laboratories.
Shown are actives, neighbours in structure and some others; about 9.4% of the full set was active somewhere.
Lmaj promast: Leishmania major promastigote growth inhibition, primary screen. Leishmania major promastigotes, resazurin fluorescence viability. inhibition, % at 10 µM. 200,000 tested, 9% active. AID 1063, 2008; in the data active = inhibition above about 50%;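 also: promastigotes grown with compound for 44 hours at 28 °C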
Mdm2-MdmX inh: inhibitors of human Mdm2-MdmX association, primary screen, cell-based, luminescence, split luciferase, SaOS-2, uHTS | Protein Mdm4 (Homo sapiens) + E3 ubiquitin-protein ligase Mdm2 (Homo sapiens), … | SaOS-2 split-luciferase Mdm2/MdmX complementation | inhibition, % at 8 µM | 330,000 tested, 3% active | AID 485346, 2010;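 active = inhibition of at least 50% at 8 µM in the primary screen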
Target sequence (O15151 whole entry, looked up): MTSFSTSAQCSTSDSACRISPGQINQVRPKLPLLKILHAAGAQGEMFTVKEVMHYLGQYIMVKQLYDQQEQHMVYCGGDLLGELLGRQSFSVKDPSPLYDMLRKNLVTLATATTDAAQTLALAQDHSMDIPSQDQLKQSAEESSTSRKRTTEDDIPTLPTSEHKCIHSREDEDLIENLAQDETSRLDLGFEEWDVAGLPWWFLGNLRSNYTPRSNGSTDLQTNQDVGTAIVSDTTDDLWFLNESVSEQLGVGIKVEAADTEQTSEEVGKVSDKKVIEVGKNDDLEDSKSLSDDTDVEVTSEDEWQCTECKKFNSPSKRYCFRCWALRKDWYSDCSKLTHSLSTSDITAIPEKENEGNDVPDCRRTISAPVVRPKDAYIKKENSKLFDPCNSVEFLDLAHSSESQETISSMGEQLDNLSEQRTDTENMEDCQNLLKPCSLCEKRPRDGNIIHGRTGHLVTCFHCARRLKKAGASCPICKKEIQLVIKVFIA
Target sequence (Q00987 whole entry, looked up): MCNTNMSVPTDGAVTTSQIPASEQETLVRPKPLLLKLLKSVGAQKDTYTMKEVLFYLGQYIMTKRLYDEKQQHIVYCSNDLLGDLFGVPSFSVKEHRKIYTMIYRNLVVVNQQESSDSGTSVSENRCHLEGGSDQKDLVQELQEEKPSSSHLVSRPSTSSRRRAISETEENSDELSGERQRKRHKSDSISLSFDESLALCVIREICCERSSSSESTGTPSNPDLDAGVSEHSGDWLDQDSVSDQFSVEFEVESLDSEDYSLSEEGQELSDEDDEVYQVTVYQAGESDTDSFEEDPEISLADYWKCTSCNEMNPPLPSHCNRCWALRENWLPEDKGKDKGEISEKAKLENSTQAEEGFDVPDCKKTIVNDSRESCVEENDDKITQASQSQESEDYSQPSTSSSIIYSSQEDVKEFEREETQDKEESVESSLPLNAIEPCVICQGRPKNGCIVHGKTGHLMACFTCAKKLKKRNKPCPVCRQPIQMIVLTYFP
T cruzi repl: inhibitors of intracellular T. cruzi growth, primary screen, luminescence, NIH3T3 host cells | 300,000 tested, 1.4% active | inhibition, % (concentration not given with the values) | T. cruzi beta-gal in NIH3T3, 90 h;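 active = mean inhibition across valid replicates above about 55%, limit read from the data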;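 also: signal also drops with host cell toxicity which is not excluded here; 0% = plate median of DMSO wells and 100% = zero luminescence signal; higher percent means less beta-gal luminescence so fewer parasites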
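Material: NIH/3T3 host cells with β-galactosidase reporter T. cruzi; Input: 5,000 host fibroblasts per well; Medium: DMEM, 2% fetal bovine serum; Compound: 50 nL DMSO compound solution per well; Schedule: 3 h host attachment, then at least 90 h co-culture; Detection: luminescent β-galactosidase signal after 60 min lysis.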
SKKanGAS inh: S. pyogenes SKKanGAS growth inhibitors in kanamycin, primary screen, streptokinase expression inhibitor project, SKKanGAS strain, BacTiter-Glo luminescence. 6 h. inhibition, % at 7.5 µM. 300,000 tested, 1.3% active. AID 1662, 2009;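 active = mean replicate score, as percent of positive control median, at least 50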;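 also: strain carries kanamycin resistance gene driven by streptokinase promoter and grows in 40 µg/ml kanamycin; loss of luminescence reflects streptokinase promoter inhibition or plain growth inhibition; 0% = median of DMSO wells and 100% = positive control at its reference dose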
Beta apoptosis: inhibitors of cytokine-induced beta cell apoptosis, primary screen, luminescence; INS-1E cytokine-induced death, ATP luminescence, 48 h; percent of positive-control rescue, neutral wells zero; protection from apoptosis, % (concentration not given with the values); 300,000 tested, 0.8% active;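 active = Every replicate reaches about 75%, or at least half do and their mean reaches it too, limit read from the data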;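 also: 0% = cytokine-treated negative control wells and 100% = positive control rescue; higher means more ATP so stronger rescue from cytokine killing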
CSC inhib: cancer stem cell viability inhibitors, primary screen, luminescence. cancer stem cell-like cells viability. inhibition, % at 7.5 µM. 300,000 tested, 1.1% active. AID 2717, 2010; in the data active = inhibition above about 75%; tested in HMLE shEcad cells
Mdm2-MdmX conf: Mdm2-MdmX complex disruptors, retested hits, confirmation, luminescence, single concentration; inhibition, % at 8 µM; 10,000 tested, 55% active; shares compounds with Mdm2-MdmX inh; Mdm2-MdmX binding, luminescent assay; in the data active = inhibition above about 40%
FLuc counter: full-length luciferase signal inhibition, confirmation, counter-screen for Mdm2/MdmX interaction inhibitor project, cell-based, single concentration, SaOS-2. shares compounds with Mdm2-MdmX inh. SaOS-2 full-length luciferase counterscreen, luminescence. inhibition, % at 8 µM. 6,200 tested, 77% active;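 active = mean inhibition at 8 µM reaching about 37%, which flags the compound as non-specific, limit read from the data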;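 also: p53-null SaOS-2 cells with luciferase driven by a doxycycline-inducible promoter; compound on cells about two nights before reading with doxycycline added after day one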
* marks the source's active call; other numbers are inactive results; x = no result shown.

SMILES	Lmaj promast	Mdm2-MdmX inh	T cruzi repl	SKKanGAS inh	Beta apoptosis	CSC inhib	Mdm2-MdmX conf	FLuc counter
Cc1ccc(S(=O)(=O)c2c(C)nn(C(C)(C)C)c2OC(=O)c2ccc(Br)o2)cc1	0.1	89.3*	2.4	4.4	-12.1	91.3*	60.5*	29.3
O=c1[nH]c(Nc2nc3ccccc3o2)nc2c1CCCC2	95.3*	100.3*	60.0*	-32.3	42.1	70.5	75.5*	78.7*
Cc1ccc2[nH]c3c(c2c1)CCC3=O	-1.9	20.9	1.6	-15.3	-4.4	2.8	x	x
CCn1c(SCC(=O)N2CCN(c3ccccc3)CC2)nc2c([nH]c3ccccc32)c1=O	x	58.4*	-8.3	-1.7	18.8	14.2	27.5	86.1*
COc1ccc(Cn2c(N)c(C#N)c3nc4ccccc4nc32)cc1OC	18.0	17.3	9.5	5.7	-2.9	0.1	x	x
CN(C)CCN(C(=O)/C=C/c1cccs1)c1nc2c(F)cc(F)cc2s1	77.0*	69.4*	33.9	5.8	25.3	0.3	41.9*	28.9
CCCc1cc(C(=O)N/N=C/c2ccc(CC)s2)c2ccccc2n1	7.7	63.2*	-32.8	18.4	12.4	x	65.2*	39.9*
CC(C)(C)C(=O)Nc1ccc(-c2cc3cc(Cl)ccc3o2)cc1	x	19.7	0.3	4.5	-0.3	-11.2	x	x
COc1ccc(NCC(=O)n2c(C)c(C)c3ccccc32)cc1	-3.7	42.5	-11.5	-25.3	6.9	51.8	x	x
COc1ccc(CN2C(=NC(=O)c3ccccc3)SC3CS(=O)(=O)CC32)cc1 (centres undefined)	x	50.1*	24.7	-4.2	1.8	-10.8	4.7	x
COc1ccc(Nc2nnc(SC(C(=O)Nc3cc(C)ccc3C)c3ccccc3)s2)cc1 (centres undefined)	36.3	83.9*	44.8	25.1	15.2	11.3	4.7	x
COc1cccc(NC(=O)CN(C)CC(=O)Nc2ccc(C)c([N+](=O)[O-])c2)c1	x	61.2*	1.0	-2.4	-12.1	-7.6	46.4*	41.7*
O=C(Nc1ccc2c(c1)C(=O)OC2)c1ccc(Cl)cc1Cl	x	1.6	-7.9	-0.9	-7.5	-0.2	x	x
Cc1ccc(S(=O)(=O)N(Cc2ccc(F)cc2)Cc2ccco2)cc1	28.2	-3.2	31.1	-2.4	10.3	7.0	x	x
CCC1(c2ccccc2)NC(=O)N(CC(=O)Nc2ccc(S(N)(=O)=O)cc2)C1=O (centres undefined)	x	5.8	-7.3	-0.1	4.7	-0.2	x	x
Cn1c(=O)c2c(nc(Oc3ccc4ccccc4c3)n2C)n(C)c1=O	1.9	51.9*	-12.3	-4.7	-3.7	5.7	61.6*	33.6
Fc1ccc(CSc2nnc(Cc3sc(-c4ccccc4)nc3-c3ccccc3)o2)cc1	2.6	1.8	25.3	-7.9	x	-14.0	x	x
COc1cc(C)ccc1Oc1ncnc(N)c1[N+](=O)[O-]	x	12.4	-5.0	-1.4	-9.6	-8.9	x	x
CCSc1nnc(NC(=O)NC(CC)(C(F)(F)F)C(F)(F)F)s1	30.6	90.0*	13.4	11.0	39.5	98.8*	36.0	64.1*
CC(C)(C)OC(=O)CNC(=O)c1nc[nH]c1C(=O)NCc1ccc(CNC(=O)OC(C)(C)C)cc1	x	11.6	6.9	2.9	23.2	-1.2	x	x
O=C(NNC(=O)c1cccc(Cl)c1)NNC(=O)c1cccc(Cl)c1	x	18.1	x	x	-4.6	-17.4	x	x
Cc1ccc(Cl)cc1N1CCN(C(=O)c2cc3c(=O)[nH]c4ccccc4c3n2C)CC1	32.0	71.0*	49.2	28.2	16.4	15.8	91.5*	78.8*
Cc1ccc2c(c1)-c1c(ssc1=S)C(C)(C)N2C(=O)c1ccco1	33.0	56.8*	20.5	-5.8	-16.2	48.2	36.6	x
COc1ccc(N2CCN(S(=O)(=O)/C=C/c3ccccc3)CC2)cc1	-10.5	9.4	-0.8	-0.6	0.3	-10.8	x	x
COc1cc2sc(NC(=O)c3ccco3)nc2cc1Cl	x	63.6*	-6.8	-1.7	0.1	20.5	-56.1	x
SMILES	Lmaj promast	Mdm2-MdmX inh	T cruzi repl	SKKanGAS inh	Beta apoptosis	CSC inhib	Mdm2-MdmX conf	FLuc counter
Cc1cc2nc(NCCCO)n(CC(=O)c3cc(C(C)(C)C)c(O)c(C(C)(C)C)c3)c2cc1C	x	97.9*	x	x	98.4*	75.1*	63.5*	41.0*
Cc1cc(Oc2ncccc2[N+](=O)[O-])c2cc(Cl)ccc2n1	x	56.3*	-8.6	0.3	-5.6	2.4	8.7	x
CCOc1ccc(-n2nnnc2SCC(=O)c2ccccc2)cc1	-6.9	67.8*	-8.2	7.5	-9.5	21.3	14.6	x
COc1ccc(C(C#N)c2nc3ccccc3nc2Cl)cc1 (centres undefined)	x	51.8*	-21.3	-3.2	-4.3	6.3	19.1	x
Cc1ccc(NC(=O)CCC(=O)c2cccs2)c(Br)c1	x	-17.7	7.6	0.7	-2.9	-10.2	x	x
COc1cnc(-c2ccccn2)nc1N(C)c1ccccc1	x	79.8*	65.8*	71.5*	91.7*	98.3*	76.8*	56.2*
CCc1ccc2nc(N(CCN(C)C)C(=O)/C=C/c3cccs3)sc2c1	x	51.2*	12.2	3.0	7.7	66.1	20.9	x
Cc1ccc(NC(=S)NNC(=O)c2ccccc2O)c(C)c1	-2.4	15.4	-23.8	-2.7	17.8	-11.3	x	x
COc1ccc(-c2cc(=O)[nH]c3ccccc23)cc1	x	57.7*	x	x	-1.5	x	23.4	x
COCCCNC(=O)CCN1N=C(c2ccccc2)CCC1=O	x	15.5	-0.6	0.3	0.3	-7.9	x	x
Cc1c(C(=O)N2CCN(c3ccc([N+](=O)[O-])cc3)CC2)oc2ccccc12	x	10.2	x	x	10.5	x	x	x
O=C1C(Cl)=C(Nc2ccc(O)cc2)C(=O)c2ccccc21	x	100.4*	62.7*	19.9	5.8	124.2*	100.2*	51.1*
CC(=O)N(\C=C/C=C/C=C1\Sc2ccccc2C1=O)c1ccccc1	8.4	80.6*	-9.3	8.6	10.7	65.4	14.8	x
